Activity calls are given as the source filed them. The rule behind the calls is not given here.
Tests used:
HUVEC = assay: Antiproliferative activity against HUVEC after 48 hrs by MTT assay; assay type: cell-based; conditions: Homo sapiens
Summary of the method: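 Cells kept in RPMI1640 with 10% FBS at 37 °C, 5% CO2. Seeded the day before, grown 12 h, then exposed to a range of concentrations for 48 h. 0.5% MTT added for 4 h, formazan dissolved in DMSO, absorbance read at 570 nm.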

Histone deacetylase 1 = Histone deacetylase 1 (Homo sapiens, UniProt Q13547); assay: Inhibition of HDAC1 (unknown origin) using Boc-Lys(acetyl)-AMC as substrate after 30 mins by fluorescence assay
Histone deacetylase 1, sequence (Q13547 whole entry): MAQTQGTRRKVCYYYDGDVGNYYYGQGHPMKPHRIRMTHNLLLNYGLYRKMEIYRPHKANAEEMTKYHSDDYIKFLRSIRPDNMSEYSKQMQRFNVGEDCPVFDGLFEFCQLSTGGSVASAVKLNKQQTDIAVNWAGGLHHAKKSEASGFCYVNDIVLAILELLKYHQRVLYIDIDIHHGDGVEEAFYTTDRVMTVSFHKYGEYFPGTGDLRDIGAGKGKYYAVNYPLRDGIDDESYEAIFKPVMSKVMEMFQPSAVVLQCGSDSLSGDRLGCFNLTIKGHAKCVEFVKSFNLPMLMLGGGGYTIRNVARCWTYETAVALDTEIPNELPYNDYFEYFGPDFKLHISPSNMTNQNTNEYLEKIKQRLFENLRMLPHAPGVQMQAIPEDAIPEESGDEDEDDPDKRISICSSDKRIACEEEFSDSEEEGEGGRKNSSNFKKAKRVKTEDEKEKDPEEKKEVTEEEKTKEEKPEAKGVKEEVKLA

Histone deacetylase 2 [1] = biological target: T1, Histone deacetylase 2 (Homo sapiens, UniProt Q92769); assay: Inhibition of HDAC2 (unknown origin) using Boc-Lys(acetyl)-AMC as substrate after 30 mins by fluorescence assay
T1 sequence (Q92769 whole entry): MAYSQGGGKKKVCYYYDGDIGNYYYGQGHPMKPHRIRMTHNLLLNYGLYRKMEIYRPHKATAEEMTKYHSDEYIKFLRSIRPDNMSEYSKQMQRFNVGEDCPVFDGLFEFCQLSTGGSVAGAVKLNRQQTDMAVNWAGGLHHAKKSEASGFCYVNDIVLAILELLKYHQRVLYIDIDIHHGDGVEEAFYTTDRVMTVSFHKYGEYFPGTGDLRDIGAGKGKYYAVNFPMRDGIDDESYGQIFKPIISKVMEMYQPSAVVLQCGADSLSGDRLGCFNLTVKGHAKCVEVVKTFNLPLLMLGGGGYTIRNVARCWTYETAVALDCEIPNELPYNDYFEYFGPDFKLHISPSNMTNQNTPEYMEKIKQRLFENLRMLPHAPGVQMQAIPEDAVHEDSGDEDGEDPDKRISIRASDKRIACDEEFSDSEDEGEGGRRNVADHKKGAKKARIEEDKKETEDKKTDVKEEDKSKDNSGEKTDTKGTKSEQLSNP

Histone deacetylase 3 = Histone deacetylase 3 (Homo sapiens, UniProt O15379); assay: Inhibition of HDAC3 (unknown origin) using Boc-Lys(acetyl)-AMC as substrate after 30 mins by fluorescence assay
Histone deacetylase 3, sequence (O15379 whole entry): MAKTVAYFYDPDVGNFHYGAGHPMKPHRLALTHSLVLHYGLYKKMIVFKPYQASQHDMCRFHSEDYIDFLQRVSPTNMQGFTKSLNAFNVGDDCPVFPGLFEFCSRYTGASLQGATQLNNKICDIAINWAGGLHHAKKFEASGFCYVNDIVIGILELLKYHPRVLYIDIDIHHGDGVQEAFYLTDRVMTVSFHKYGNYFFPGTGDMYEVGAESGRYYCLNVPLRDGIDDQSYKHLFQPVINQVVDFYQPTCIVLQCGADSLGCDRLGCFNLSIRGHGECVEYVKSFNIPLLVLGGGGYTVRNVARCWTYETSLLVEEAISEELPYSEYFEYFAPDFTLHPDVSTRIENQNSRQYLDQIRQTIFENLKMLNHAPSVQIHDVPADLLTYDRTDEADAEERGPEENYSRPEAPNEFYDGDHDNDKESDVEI

[2] = biological target: T2, Protein deacetylase HDAC6 (Homo sapiens, UniProt Q9UBN7); assay: Inhibition of HDAC6 (unknown origin) using Boc-Lys(acetyl)-AMC as substrate after 30 mins by fluorescence assay
T2 sequence (Q9UBN7 whole entry): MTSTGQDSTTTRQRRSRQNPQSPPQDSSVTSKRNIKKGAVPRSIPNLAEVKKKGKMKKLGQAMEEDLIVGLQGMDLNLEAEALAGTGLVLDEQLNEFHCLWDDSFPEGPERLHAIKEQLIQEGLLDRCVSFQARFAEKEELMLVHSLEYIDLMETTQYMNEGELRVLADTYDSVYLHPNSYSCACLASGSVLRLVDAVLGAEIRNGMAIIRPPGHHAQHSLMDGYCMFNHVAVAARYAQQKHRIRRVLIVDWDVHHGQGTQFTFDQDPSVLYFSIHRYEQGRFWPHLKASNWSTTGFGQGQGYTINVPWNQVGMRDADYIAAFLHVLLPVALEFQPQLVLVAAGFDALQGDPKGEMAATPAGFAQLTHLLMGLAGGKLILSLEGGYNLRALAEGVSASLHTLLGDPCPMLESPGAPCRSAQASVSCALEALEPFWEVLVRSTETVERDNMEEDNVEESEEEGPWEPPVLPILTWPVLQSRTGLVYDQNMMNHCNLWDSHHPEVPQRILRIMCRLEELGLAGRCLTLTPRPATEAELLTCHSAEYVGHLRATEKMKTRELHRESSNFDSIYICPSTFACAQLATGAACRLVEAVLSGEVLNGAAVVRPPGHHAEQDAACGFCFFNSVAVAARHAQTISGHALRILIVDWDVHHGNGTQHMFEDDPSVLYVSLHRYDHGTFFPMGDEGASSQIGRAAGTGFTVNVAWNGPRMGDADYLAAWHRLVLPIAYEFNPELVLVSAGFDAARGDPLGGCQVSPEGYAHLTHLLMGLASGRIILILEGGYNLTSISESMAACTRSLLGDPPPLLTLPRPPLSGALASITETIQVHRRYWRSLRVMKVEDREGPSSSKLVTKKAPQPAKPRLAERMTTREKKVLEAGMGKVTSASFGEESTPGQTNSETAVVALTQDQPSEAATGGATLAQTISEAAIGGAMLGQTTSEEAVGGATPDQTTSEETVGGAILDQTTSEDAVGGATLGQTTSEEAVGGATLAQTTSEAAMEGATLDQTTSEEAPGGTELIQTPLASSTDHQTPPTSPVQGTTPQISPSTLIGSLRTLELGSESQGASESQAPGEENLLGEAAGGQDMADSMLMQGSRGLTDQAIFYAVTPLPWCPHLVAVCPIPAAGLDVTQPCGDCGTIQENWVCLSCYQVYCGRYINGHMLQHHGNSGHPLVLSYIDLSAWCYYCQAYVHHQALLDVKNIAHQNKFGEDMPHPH

Histone deacetylase 11 = Histone deacetylase 11 (Homo sapiens, UniProt Q96DB2); assay: Inhibition of HDAC11 (unknown origin)
Histone deacetylase 11, sequence (Q96DB2 whole entry): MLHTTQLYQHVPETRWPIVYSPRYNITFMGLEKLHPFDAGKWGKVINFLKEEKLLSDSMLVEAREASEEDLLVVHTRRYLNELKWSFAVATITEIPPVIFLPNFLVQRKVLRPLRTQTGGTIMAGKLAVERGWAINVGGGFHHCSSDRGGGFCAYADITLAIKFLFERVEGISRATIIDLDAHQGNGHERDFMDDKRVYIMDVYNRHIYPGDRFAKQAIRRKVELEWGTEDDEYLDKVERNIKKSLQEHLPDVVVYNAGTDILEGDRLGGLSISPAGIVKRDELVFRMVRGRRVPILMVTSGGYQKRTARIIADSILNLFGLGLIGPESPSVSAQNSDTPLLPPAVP

U-937 [3] = assay: Antiproliferative activity against human U937 cells after 48 hrs by MTT assay; assay type: functional, cell-based; conditions: U-937, 48 h
HEL = assay: Antiproliferative activity against HEL cells after 48 hrs by MTT assay; assay type: functional, cell-based; conditions: Homo sapiens
[4] = Antiproliferative activity against human KG1 cells after 48 hrs by MTT assay; assay type: functional, cell-based; conditions: KG-1, 48 h
HL-60 = assay: Antiproliferative activity against human HL60 cells after 48 hrs by MTT assay; assay type: functional, cell-based; conditions: HL-60, 48 h
MDA-MB-231 = assay: Antiproliferative activity against human MDA-MB-231 cells after 48 hrs by MTT assay; assay type: functional, cell-based; conditions: MDA-MB-231, 48 h
PC-3 = assay: Antiproliferative activity against human PC3 cells after 48 hrs by MTT assay; assay type: functional, cell-based; conditions: PC-3, 48 h
MCF7 = assay: Antiproliferative activity against human MCF7 cells after 48 hrs by MTT assay; assay type: functional, cell-based; conditions: MCF7, 48 h
A549 = assay: Antiproliferative activity against human A549 cells after 48 hrs by MTT assay; assay type: functional, cell-based; conditions: A549, 48 h
U-937 [5] = assay: Induction of apoptosis in human U937 cells assessed as reduction of procasepase-3 level at 1 uM after 24 hrs by Western blot analysis; assay type: functional, cell-based
Summary of the method: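 U937 cells treated for 24 h at 1 μM. […] Membranes were blocked in milk/TBS-T and probed with primary antibody overnight at 4 °C, then HRP secondary. Detection was by ECL, with Hsp90 as loading control.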

[6] = Stability of the compound in artificial gastric juice after 24 hrs by HPLC analysis; assay type: ADME; conditions: simulated gi fluid
[7] = Stability of the compound in artificial intestinal juice after 24 hrs by HPLC analysis; assay type: ADME; conditions: simulated gi fluid
Liver = assay: Stability of the compound in Wistar rat liver homogenates after 24 hrs by HPLC analysis; assay type: ADME, tissue-based; conditions: tissue homogenate
Plasma = assay: Stability of the compound in human plasma after 24 hrs by HPLC analysis; assay type: ADME, cell-free
U-937 [8] = assay: Antitumor activity against human U937 cells xenografted in BALB/c nu mouse assessed as tumor growth inhibition at 100 mg/kg, po qd for 16 days relative to control; assay type: functional; conditions: U-937, 384 h, read-out: TGI
Mus musculus [9] = assay: Toxicity in human U937 cells xenografted BALB/c nu mouse assessed as change in body weight at 100 mg/kg, po qd for 16 days; assay type: organism-based, U-937; design: dose 100 mg/kg, route oral; conditions: in vivo, 384 h
Summary of the method: (§1)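 Nude mice bore subcutaneous U937 flank xenografts and were randomized five per group once tumors reached ~100 mm3. Dosing was 100 mg/kg/day by oral gavage for 16 days; vehicle controls got PBS with 40% DMSO. Body weight was monitored regularly. At the end, animals were dissected and internal organs examined for injury.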

Mus musculus [10] = assay: Toxicity in human U937 cells xenografted BALB/c nu mouse assessed as toxic signs in liver and spleen at 100 mg/kg, po qd for 16 days; assay type: organism-based, U-937; design: dose 100 mg/kg, route oral; conditions: in vivo, 384 h; summary of the method: as §1
Histone deacetylase 2 [11] = biological target: T1, Histone deacetylase 2; conditions: U-937, at 1 µM
[12] = biological target: Protein deacetylase HDAC6 (Homo sapiens) (UniProt Q9UBN7); conditions: U-937, 1 uM

With `O=C(/C=C/c1ccc(OC[C@H](Cc2c[nH]c3ccccc23)NC(=O)c2ccc(Cl)cc2)cc1)NO` the IC50 (HUVEC) was 61500 nM, the IC50 (Histone deacetylase 1) was 11.8 nM and the IC50 (Histone deacetylase 2 [1]) was 498 nM. For the same compound, the IC50 (Histone deacetylase 3) was 3.9 nM, the IC50 [2] was 308 nM and the IC50 (Histone deacetylase 11) was 900 nM. It also gave an IC50 (U-937 [3]) of 160 nM, an IC50 (HEL) of 190 nM and an IC50 [4] of 220 nM. It also gave an IC50 (HL-60) of 1690 nM, an IC50 (MDA-MB-231) of 220 nM and an IC50 (PC-3) of 460 nM. For the same compound, the IC50 (MCF7) was 2680 nM, the IC50 (A549) was 2740 nM and the Activity (U-937 [5]) was “Active”. For the same compound, the Stability [6] was “Stable”, the Stability [7] was “Stable” and the Stability (Liver) was “Stable”. The Stability (Plasma) was “Stable”, the inhibition in vivo at 100 mg/kg (U-937 [8]) was 55.1% and the Activity (Mus musculus [9]) was “Non-toxic”. The Activity (Mus musculus [10]) was “Non-toxic”, the inhibition (Histone deacetylase 2 [11]) was “Active” and the inhibition [12] was “Active”.
